Holding throughout (assay type): functional
For test [1], the system named is P388. Briefly: Antitumor activity against mouse P388 cells allografted in mouse assessed as increase in life span at 100 mg/kg, ip qd administered on day 1 to day 9 relative to control. The settings on record: route intraperitoneal. In outline: (§1)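 NCI Division of Cancer Treatment standard P-388 lymphocytic leukaemia protocol in mice. Drug given intraperitoneally once daily on days 1–9, with dose in mg/kg. The vehicle was water, saline or propylene glycol depending on the compound. T/C = (mean or median survival of treated ÷ control survival) × 100.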

Test [2] concerns KB. Nature of the test: Cytotoxicity against human KB cells assessed as growth inhibition. To be noted: for EC50: Homo sapiens, KB, read-out: ED50 (the source's name). In outline: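 KB cell culture run under standard National Cancer Institute Division of Cancer Treatment protocols. Compounds were dissolved in water or propylene glycol as vehicle, depending on the compound. ED50 is the dose that inhibits growth to 50% of control growth, in μg/ml.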

For test [3], the system named is P388. Briefly: Antitumor activity against mouse P388 cells allografted in mouse assessed as increase in life span at 400 mg/kg, ip qd administered on day 1 to day 9 relative to control. The settings on record: route intraperitoneal. In outline: as §1
The test system of test [4] is P388. Briefly: Antitumor activity against mouse P388 cells allografted in mouse assessed as increase in life span at 6.25 mg/kg, ip qd administered on day 1 to day 9 relative to control. The settings on record: route intraperitoneal. The essentials:
as §1

The test system of test [5] is P388. Nature of the test: Antitumor activity against mouse P388 cells allografted in mouse assessed as increase in life span at 38.4 mg/kg, ip qd administered on day 1 to day 9 relative to control. The settings on record: route intraperitoneal. In outline: as §1
Test [6] concerns P388. Briefly: Antitumor activity against mouse P388 cells allografted in mouse assessed as increase in life span at 5 mg/kg, ip qd administered on day 1 to day 9 relative to control. To be noted: route intraperitoneal. The essentials:
as §1

In test [7] the test system is P388. Briefly: Antitumor activity against mouse P388 cells allografted in mouse assessed as increase in life span at 256 mg/kg, ip qd administered on day 1 to day 9 relative to control. To be noted: route intraperitoneal. The essentials:
as §1

In test [8] the test system is P388. Briefly: Antitumor activity against mouse P388 cells allografted in mouse assessed as increase in life span at 40 mg/kg, ip qd administered on day 1 to day 9 relative to control. The settings on record: route intraperitoneal. In outline:
as §1

The subject of test [9] is P388. Briefly: Antitumor activity against mouse P388 cells allografted in mouse assessed as increase in life span at 0.3 mg/kg, ip qd administered on day 1 to day 9 relative to control. To be noted: route intraperitoneal. The essentials:
as §1

In brackets after ≈: the same amount, converted by molar mass. Activity calls are given as the source filed them. The calls are words filed in the database; no cut-off is given here.

For `CCCCCCCCCCSCC(CO)NC(=O)/C=C/c1c(C)[nH]c(=O)[nH]c1=O` (racemic), the T/C in test [1] worked out at 155%.
Take `Cc1[nH]c(=O)[nH]c(=O)c1/C=C/C(=O)NC(CO)CSCc1ccccc1` (single isomer, unassigned; (-)): in test [2], the EC50 was above 100 µg/mL. In addition, the T/C in test [3] came to 95%.
The corresponding values for `Cc1[nH]c(=O)[nH]c(=O)c1/C=C/C(=O)NC(CO)C[S+]([O-])C(C)C.O` (single isomer, unassigned; (-)) are above 100 µg/mL and 113%.
Turning to `CCCCCCCCCC[S+]([O-])CC(CO)NC(=O)/C=C/c1c(C)nc(O)nc1O` (racemic), in test [4], the T/C came to 153%.
For the molecule `CCCCSCC(CO)NC(=O)/C=C/c1c(C)[nH]c(=O)[nH]c1=O` (single isomer, unassigned; (-)), the EC50 in test [2] worked out at 27 µg/mL (≈ 79.1 µM).
For `CSCSCC(CO)NC(=O)/C=C/c1c(C)nc(O)nc1O` (racemic) [listing 1 of 2 here], the T/C in test [5] worked out at 92%.
Take `Cc1[nH]c(=O)[nH]c(=O)c1/C=C/C(=O)NC(CO)C[S+]([O-])C[S+](C)[O-].O` (racemic): the T/C in test [6] is 137%. Further, the EC50 in test [2] came to 2.4 µg/mL.
In the same order, the values of `CCCC[S+]([O-])CC(CO)NC(=O)/C=C/c1c(C)[nH]c(=O)[nH]c1=O` (racemic) are 161% and 1.2 µg/mL (≈ 3.36 µM).
Consider `Cc1[nH]c(=O)[nH]c(=O)c1/C=C/C(=O)NC(CO)C[S+]([O-])Cc1ccccc1.O` (single isomer, unassigned; (-)), for which the EC50 in [2] came to 88 µg/mL. For the same molecule, in test [3], the T/C amounted to 93%.
As for `CSCSCC(CO)NC(=O)/C=C/c1c(C)nc(O)nc1O` (single isomer, unassigned; (-)), the ED50 in [2] is above 100 µg/mL. The T/C in test [3] (400 mg/kg) was 86%.
Turning to `Cc1[nH]c(=O)[nH]c(=O)c1/C=C/C(=O)NC(CO)C[S+](C)[O-].O` (racemic), the ED50 in [2] is 1.5 µg/mL. For the same molecule, the T/C in test [7] is reported as 137%.
For `Cc1[nH]c(=O)[nH]c(=O)c1/C=C/C(=O)NC(CO)CSC(C)C` (stereo not given), the EC50 in test [2] was above 100 µg/mL. Further, the T/C in test [3] is on record as 89%.
For `CSCSCC(CO)NC(=O)/C=C/c1c(C)nc(O)nc1O` (racemic) [listing 2 of 2 here], the ED50 entry in test [2] was “inactive”.
Regarding `Cc1[nH]c(=O)[nH]c(=O)c1/C=C/C(=O)NC(CO)C[S+](C)[O-].O` (stereo in doubt; 10c), in test [8], the T/C was 100%. Moreover, the ED50 in test [2] is above 100 µg/mL.
Regarding `CSCC(CO)NC(=O)/C=C/c1c(C)[nH]c(=O)[nH]c1=O` (single isomer, unassigned; (-)), the EC50 in test [2] is above 100 µg/mL. In addition, the T/C in [3] (400 mg/kg) is 69%.
With `CSCC(CO)NC(=O)/C=C/c1c(C)[nH]c(=O)[nH]c1=O` (racemic), the T/C in test [3] (400 mg/kg) worked out at 88%.
Consider `CSC[S+]([O-])C[C@H](CO)NC(=O)/C=C/c1c(C)[nH]c(=O)[nH]c1=O` (stereo not given in full), for which the T/C in test [9] came to 156%. For the same molecule, the EC50 in test [2] worked out at 0.08 µg/mL (≈ 0.221 µM).
Turning to `CSCSCC(CO)NC(=O)/C=C/c1c(C)nc(O)nc1O` (single isomer, unassigned; (+)), the ED50 in test [2] stood at 13 µg/mL (≈ 37.6 µM). For the same molecule, the T/C in test [3] (400 mg/kg) is 14%.
